# Assay outcomes from PubChem BioAssay.
# In the library only some 4.2% were active in any assay of this set; here they are far more common.
# TMEM16A act: activates or potentiates the mouse TMEM16A chloride channel | Q8BHY3 | HEK293 TMEM16A/YFP-H148Q/I152L, iodide quench fluorescence; stronger effect = lower value | B-score at 10 µM | 0.3% of 340,000 active;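 active = fluorescence-ratio B-score plate-corrected deviation score at least 3 library SD below zero, with starting fluorescence score within 5 deviations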;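 also: channel opened by trigger with iodide after compound preincubation; score built on the fluorescence ratio of max minus min over baseline; more negative score means more quench and so TMEM16A activation or potentiation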
# Target sequence (Q8BHY3 whole entry, looked up): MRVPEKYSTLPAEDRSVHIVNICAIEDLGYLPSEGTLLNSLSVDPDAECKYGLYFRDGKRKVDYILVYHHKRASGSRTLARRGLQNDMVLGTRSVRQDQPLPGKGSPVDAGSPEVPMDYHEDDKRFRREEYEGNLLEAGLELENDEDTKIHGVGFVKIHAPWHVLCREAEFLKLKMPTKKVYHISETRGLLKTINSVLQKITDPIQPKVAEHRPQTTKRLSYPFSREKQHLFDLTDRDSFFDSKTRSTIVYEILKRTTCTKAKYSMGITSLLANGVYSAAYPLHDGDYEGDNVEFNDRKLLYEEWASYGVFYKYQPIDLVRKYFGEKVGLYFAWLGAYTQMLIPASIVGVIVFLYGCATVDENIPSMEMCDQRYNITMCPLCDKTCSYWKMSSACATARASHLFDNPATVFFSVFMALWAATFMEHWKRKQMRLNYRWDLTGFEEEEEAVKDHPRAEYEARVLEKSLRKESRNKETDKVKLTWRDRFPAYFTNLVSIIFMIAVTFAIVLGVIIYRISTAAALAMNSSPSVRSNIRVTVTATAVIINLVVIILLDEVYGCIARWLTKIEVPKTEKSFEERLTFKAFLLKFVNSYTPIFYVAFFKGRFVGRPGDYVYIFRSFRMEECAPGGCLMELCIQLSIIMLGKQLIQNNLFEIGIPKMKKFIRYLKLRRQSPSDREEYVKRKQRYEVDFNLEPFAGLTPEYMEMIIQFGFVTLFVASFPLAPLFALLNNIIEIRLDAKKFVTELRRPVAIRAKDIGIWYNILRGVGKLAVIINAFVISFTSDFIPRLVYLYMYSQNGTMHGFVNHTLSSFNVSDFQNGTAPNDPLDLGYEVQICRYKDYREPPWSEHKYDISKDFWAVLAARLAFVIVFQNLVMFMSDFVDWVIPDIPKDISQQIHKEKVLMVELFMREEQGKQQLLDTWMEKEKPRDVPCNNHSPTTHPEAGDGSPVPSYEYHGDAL
# Hep lipid drop: hepatic lipid droplet formation modulation; AML12 mouse hepatocytes, oleate lipid droplets, BODIPY imaging; inhibition, % at 6.5 µM; 0.4% of 240,000 active;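 active = lipid droplet intensity inhibited by at least 50%, with more than 500 cells counted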
#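 Test system: AML12 hepatocytes (mouse); reagent: oleate loading, 100 µM; dosing: one dose, 6.5 µM compound; incubation: overnight exposure; signal: fluorescence imaging, 20x objective, two fields per well; read-out basis: % inhibition of corrected integrated BODIPY droplet signal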
# CHOP inhibitor: inhibitors of CHOP induction in ER stress response | 3.8% of 220,000 active | inhibition, % at 10 µM | CHO-K1 CHOP-promoter luciferase, tunicamycin-induced, 15-18 h;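 active = compounds that reduced the stress-induced luciferase reporter signal by more than about 70% of percent inhibition, limit read from the data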;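 also: 0% = tunicamycin plus vehicle and 100% = wells without tunicamycin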
# CHOP UPR activ: apoptotic UPR (CHOP) activation; CHO-CHOP luciferase reporter, luminescence; percent of tunicamycin response over DMSO baseline; 0.34% of 330,000 active; AID 449763; activation, % at 10 µM;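 active = at 10 µM dose, activation of 40% or more, normalized to positive control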;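 also: 100% = tunicamycin at 10 µg/mL and 0% = DMSO alone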
#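 Assay system: CHO cells with stable CHOP pathway luciferase reporter; Buffer or medium: F12 plus 10% serum; Times: 16-18 h cell attachment, then 6 h compound exposure, 37 °C; Signal: luciferase luminescence; Read-out basis: percent activation relative to tunicamycin control; Control set: tunicamycin high control, DMSO low control.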
# ANO1 block: mouse TMEM16A channel inhibition, primary screen | 1.2% of 310,000 active | normalized B-score (activity score, 25-100; higher = stronger inhibition) at 10 µM | AID 588511 | HEK293 TMEM16A/YFP iodide influx fluorescence, ionomycin;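 active = ratio plate-corrected score three or more library SD toward inhibition, starting fluorescence score within five deviations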;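 also: score derived from kinetic fluorescence span divided by baseline fluorescence per well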
# UPR XBP1 act: adaptive UPR (XBP1) activation; CHO-XBP1 luciferase reporter, IRE1-XBP1 UPR activation, luminescence; percent of tunicamycin response, DMSO as zero; activation, % at 20 µM; 0.33% of 330,000 active;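 active = versus positive control, 20 µM dose yields 30% or more activation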;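 also: 100% = tunicamycin at 10 µg/mL and 0% = DMSO only wells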
#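 Test system: CHO-XBP1 luciferase reporter cells | Buffer or medium: Serum-containing F12 medium, 10% FBS | Schedule: 6 h compound exposure at 37 °C, 5% CO2 | Detection: Steady-Glo luciferase glow luminescence, 10 min after reagent addition | Read-out basis: Activation, % of tunicamycin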
# TMEM16A reconf: re-confirmation of mouse TMEM16A chloride channel inhibitors | shares compounds with ANO1 block | HEK293 TMEM16A/YFP-H148Q, iodide quench fluorescence; ionomycin added to raise cell calcium | inhibition, % at 10 µM | 39% of 2,300 active | AID 652189;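 active = mean duplicate percent inhibition, scaled so buffer wells are 0 and the reference blocker 100, over three buffer SD above buffer mean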
# TMEM16A Ca cntr: alters calcium mobilization in TMEM16A HEK293 cells, counter-screen; AID 652231; calcium response (% of ionomycin), % at 10 µM; TMEM16A/YFP HEK293, Fluo4 calcium mobilization; shares compounds with ANO1 block; 2% of 2,300 active;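 active = duplicate-averaged calcium signal over 20% of the ionomycin maximum, relative to buffer baseline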;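 also: each well's signal is peak minus trough fluorescence divided by its pre-addition baseline; 0% = buffer wells and 100% = ionomycin wells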
# Parental YFP cnt: parental YFP-HEK293 iodide quench counter-screen activity | shares compounds with ANO1 block | 2,300 tested, under 10 active | ionomycin | YFP ratio F(max-min)/F0 at 10 µM;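 active = yellow fluorescent protein signal ratio exceeding the buffer control mean by over 5 SD of those controls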;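 also: ratio is mean of duplicate wells from kinetic YFP trace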
# ClC-1 inh: selectivity of TMEM16A inhibitors: inhibition of rat ClC-1 chloride channel; 2,300 tested, under 10 active; shares compounds with ANO1 block; ratio percent, % at 10 µM; AID 652236; CHO ClC-1-YFP, iodide influx fluorescence quench; iodide control reads 0, buffer control 100;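 active = duplicate-mean ratio percent above the mean of iodide-only control wells, which defines zero, plus 5 of their SD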;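 also: higher percent means stronger block of ClC-1 iodide influx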
# * marks the source's active call; other numbers are inactive results; i = inactive; / = no result given.
SMILES,TMEM16A act,Hep lipid drop,CHOP inhibitor,CHOP UPR activ,ANO1 block,UPR XBP1 act,TMEM16A reconf,TMEM16A Ca cntr,Parental YFP cnt,ClC-1 inh
O=C(Nc1nc(-c2cccs2)c(C(=O)C(F)(F)F)s1)c1ccccc1,i,-32,21,3,100*,3,53%*,i,-1.1,-18
Fc1ccc2nc(Nc3nc4c(F)cccc4s3)sc2c1,i,-14,66,7,25*,6,25%*,i,-0.89,-13
CC(C)c1ccc(NC2CCCN(C(=O)c3n[nH]c4c3CCC4)C2)cc1 (stereo not given),i,1,/,2,25*,-5,20%*,i,-1.1,-16
CN(CC(CC(=O)Nc1nncs1)c1ccccc1)S(=O)(=O)c1ccc(Br)cc1 (stereo not given),i,/,-16,-1,100*,-1,i,i,-0.96,-12
COc1ccc(-n2nc(C(=O)NCC(=O)NC3CCCCC3)c3ccccc3c2=O)cc1,i,35,/,2,i,-3,/,/,/,/
COc1ccc2[nH]c3c(=O)n(CCN4CCOCC4)cnc3c2c1,i,5,-11,1,i,2,/,/,/,/
O=C(O)c1cccc(N/N=C/c2cccc3ccccc23)c1,i,-8,/,-8,i,-11,/,/,/,/
COc1ccc(Cc2nc(C(=O)Nc3ccc(F)cc3)cs2)cc1,i,6,-33,1,100*,3,26%*,i,-0.71,-8
CCn1cc(C(=O)OCC(=O)OC2CC(C)CCC2C(C)C)c(=O)c2ccc(C)nc21 (stereo not given),i,-1,89*,0,25*,1,i,i,-1.3,-10
CCn1c(-c2cc(-c3ccc(C)cc3)nc3ccccc23)n[nH]c1=S,i,4,40,2,i,6,/,/,/,/
COCCNC(=O)c1c(NC(=O)c2nc(SC)ncc2Cl)sc2c1CCCC2,i,-14,65,5,i,0,24%*,i,-0.78,6
CC(C)c1ccc(NC(=O)CCS(=O)(=O)c2cccc3nonc23)cc1,i,9,/,4,i,-2,/,/,/,/
O=C1c2ccccc2C(=O)N1CCCCSc1nc2ccccc2o1,i,-13,68,-1,25*,-3,20%*,i,-1.2,1
CC(=O)c1ccc(NC(=O)COC(=O)/C=C/c2cccs2)cc1,i,/,/,1,/,-1,/,/,/,/
CN1C(=O)C2(OCC(COc3ccc(Cl)cc3)O2)c2ccccc21 (stereo not given),i,5,81*,1,100*,2,18%*,i,-1,-8
CCOc1cc(-c2ccc(N)c(OCC)c2)ccc1N,i,-14,-14,0,i,0,i,i,-0.71,4
O=C(O)c1nn(CCOc2ccc(Cl)cc2Cl)c(=O)c2ccccc12,i,-22,/,2,i,-2,/,/,/,/
CN1C(C(=O)NCc2cccc(C(F)(F)F)c2)CC2Cn3c(nc4cc(Cl)c(Cl)cc43)C21 (stereo not given),i,-9,0,1,i,-2,/,/,/,/
Cc1ccc(S(=O)(=O)N2CCN(c3ccnc4cc(Cl)ccc34)CC2)cc1,i,-46,69,-1,100*,-2,i,i,-1.2,-14
CCOC(=O)c1[nH]nc(-c2cc(CC)c(O)cc2O)c1-c1cscn1,i,/,18,-1,i,-4,/,/,/,/
CCN(C(=O)COC(=O)c1c2c(nc3ccccc13)/C(=C/c1ccccc1)CC(C)C2)C1CCS(=O)(=O)C1 (stereo not given),i,-21,33,0,i,0,/,/,/,/
Cc1cc(OCC(=O)Nc2ccc(Br)cc2)cc2c1C(=O)CC(C)(C)O2,i,-36,14,0,100*,0,22%*,i,-0.78,-24
COc1ccc(-c2csc3ncnc(Sc4nnnn4C)c23)cc1,i,/,/,1,/,0,/,/,/,/
O=C(CSc1ccccn1)N1CCN(c2cccc(Cl)c2)CC1,i,2,65,-3,25*,2,i,i,-0.89,-14
CCN(CC)c1ccc2c(O)cc(=O)oc2c1,i,-9,3,-1,i,1,/,/,/,/
SMILES,TMEM16A act,Hep lipid drop,CHOP inhibitor,CHOP UPR activ,ANO1 block,UPR XBP1 act,TMEM16A reconf,TMEM16A Ca cntr,Parental YFP cnt,ClC-1 inh
COc1ccccc1C1(O)CCN(CC(=O)Nc2nc(-c3ccccc3)cs2)CC1,i,89*,35,5,100*,2,23%*,i,-0.73,-2
CCCSc1nc(N)nc2c1ncn2C1OC(CO)C(O)C1O (stereo not given),i,/,/,/,/,/,/,/,/,/
O=C(COCc1nc2ccccc2c(=O)[nH]1)NC1CCCC1,i,/,3,0,100*,-1,i,i,-1.1,-8
COCC(N)(c1ccccc1)c1nc2ccccc2n1C (stereo not given),i,/,-16,1,25*,0,i,i,-1.2,-6
CCOc1ccc(C(CC(=O)O)NC(=O)Cc2ccc(Cl)cc2)cc1 (stereo not given),i,-3,/,-1,i,4,/,/,/,/
COc1ccc(-c2nc(NC(=O)Cn3cnnn3)sc2C)cc1,i,14,-2,0,i,4,/,/,/,/
Cc1cccc(OCC(=O)Nc2ccccc2N2CCCC2)c1C,i,/,/,1,i,-3,/,/,/,/
Cc1ccccc1C(=O)Oc1cccc(Nc2ncnc3ccccc23)c1,i,/,/,9,25*,2,30%*,i,-0.92,-14
Cc1ccc(N2CCN(S(=O)(=O)c3ccc(Cl)s3)CC2C)cc1 (stereo not given),i,2,/,-1,25*,-7,i,i,-0.81,-10
O=C(CNC(=O)N1CC(=O)Nc2ccccc21)NCCc1ccc(Cl)cc1,i,2,/,1,i,-3,/,/,/,/
CSc1ccc(-c2nc(CSCC(=O)N3CCOCC3)c(C)o2)cc1,i,/,12,3,25*,0,28%*,i,-1.1,-14
